Values joined by “and” are separate entries in the source; they are usually repeats but may differ in a detail not shown here. Equal entries are not always repeated.
Legend:
MNV^CW3 [1] = assay: MNV viral genome copies quantification; type: cell-based, murine norovirus; conditions: RAW264.7 cells, 40 μg/mL, 24 h
MNV^CW3 [2] = assay: MNV plaque assay; type: cell-based, murine norovirus; conditions: RAW264.7 cells, 40 μg/mL, 24 h
Outline: (§1)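 Infected cells harvested at 24 hpi and frozen at −80 °C. RAW264.7 monolayers seeded at 1.8 × 10^6 cells/well; 16 h later, tenfold serial lysate dilutions applied for 1 h with rocking. Overlay of MEM, 10% FBS, 2 mM L-glutamine, 10 mM HEPES and 1% methylcellulose, incubated 2 days. Plaques stained with 0.2% crystal violet in 20% ethanol.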

MNV^CW3 RdRp = target: T1, MNV^CW3 RdRp (Norovirus, UniProt Q80J95); assay: RdRp inhibition assay; type: biochemical, murine norovirus
T1 sequence (Q80J95 1178-1687 limits assumed): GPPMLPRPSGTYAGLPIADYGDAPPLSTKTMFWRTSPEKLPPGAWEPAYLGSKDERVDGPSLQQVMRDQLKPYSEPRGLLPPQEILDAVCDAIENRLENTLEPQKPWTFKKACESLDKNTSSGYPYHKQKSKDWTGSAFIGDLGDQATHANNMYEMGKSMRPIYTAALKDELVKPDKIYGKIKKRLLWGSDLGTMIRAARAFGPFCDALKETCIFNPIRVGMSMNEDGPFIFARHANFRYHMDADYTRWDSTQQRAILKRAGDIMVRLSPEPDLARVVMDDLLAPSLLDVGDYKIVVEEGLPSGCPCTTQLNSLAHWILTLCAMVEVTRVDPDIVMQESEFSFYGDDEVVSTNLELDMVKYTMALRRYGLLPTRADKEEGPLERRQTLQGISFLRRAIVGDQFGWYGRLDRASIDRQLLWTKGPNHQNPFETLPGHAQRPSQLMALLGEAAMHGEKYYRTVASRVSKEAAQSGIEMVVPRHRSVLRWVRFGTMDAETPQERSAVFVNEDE
Outline: (§2)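 MNV^CW3 RdRp (GST-tagged) or HNV GII.4 Sydney/2006 RdRp (His-tagged) expressed in E. coli BL21(DE3) and affinity-purified. Enzyme preincubated with compound 10 min at 30 °C in 10 mM PBS pH 7.5, 2.5 mM MnCl2, 5 mM DTT. Poly(C) and GTP then added (final 2.8 μM enzyme, 40 μg/mL poly(C), 25 μM GTP), 30 min at 30 °C. EDTA stop; dsRNA by PicoGreen (ex 480/em 520 nm); normalized to 0.5% DMSO vehicle.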

HNV RdRp = target: T2, HNV RdRp (Norovirus Hu/GII.4/Sydney348/97O/AU, UniProt Q2N379); assay: RdRp inhibition assay; type: biochemical, human norovirus (G II 0.4/Sydney/2006)
T2 sequence (Q2N379 1-510): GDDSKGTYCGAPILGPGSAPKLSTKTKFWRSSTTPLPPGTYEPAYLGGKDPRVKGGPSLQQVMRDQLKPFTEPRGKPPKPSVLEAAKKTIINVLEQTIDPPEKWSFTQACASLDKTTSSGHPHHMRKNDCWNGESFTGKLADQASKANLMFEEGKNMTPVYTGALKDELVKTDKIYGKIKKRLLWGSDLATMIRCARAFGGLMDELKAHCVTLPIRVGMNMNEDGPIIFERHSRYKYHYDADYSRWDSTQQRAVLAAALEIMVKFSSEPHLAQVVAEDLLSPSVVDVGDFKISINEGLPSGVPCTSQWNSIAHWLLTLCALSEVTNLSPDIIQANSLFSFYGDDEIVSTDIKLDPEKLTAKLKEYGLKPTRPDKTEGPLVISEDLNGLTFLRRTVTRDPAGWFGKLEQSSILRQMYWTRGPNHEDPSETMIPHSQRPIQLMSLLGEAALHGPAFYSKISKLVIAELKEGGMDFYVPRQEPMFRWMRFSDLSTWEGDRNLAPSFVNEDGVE
Outline: as §2

MNV^CR6 = MNV^CR6 replication in cell culture; type: cell-based, murine norovirus; conditions: BV2 and RAW264.7 cells
MNV RdRp = target: T3, MNV RdRp (Norovirus, UniProt Q80J95); assay: Size-exclusion chromatography of MNV RdRp with or without compound; design: species or system murine norovirus; conditions: 60 μM compound
T3 sequence (Q80J95 1178-1687 limits assumed): T1 sequence (Q80J95 1178-1687 limits assumed)
Outline: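 Purified RdRp, with or without 60 μM compound, run on a Superose 6 10/300 GL gel-filtration column equilibrated in 20 mM Tris-HCl pH 8.0, 150 mM NaCl, at 0.4 mL/min.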

MNV^CW3 [3] = assay: Cell viability of MNV^CW3-infected RAW264.7 cells; type: cell-based, murine norovirus; conditions: RAW264.7 cells after MNV^CW3 infection, 24 h
MNV^CW3 [4] = assay: MNV plaque assay; type: cell-based, murine norovirus; conditions: BV2 cells, 97 μM, 24 h
Outline: as §1

MNV^CW3 [5] = assay: Cell viability-based anti-MNV screening in MNV^CW3-infected BV2 cells; design: species or system murine norovirus; conditions: MNV^CW3 infection, 40 μg/mL compound, 24 h, DMSO control about 2.7%
Outline: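 BV2 cells plated at 10,000/well 16–18 h before infection with MNV^CW3 at MOI 0.25 for 1 h. Medium then replaced with 40 μg/mL compound or DMSO vehicle. Viability read after 24 h as ATP level by luminescence kit. At least 3 biological repeats.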

Cytotoxicity [6] = type: cell-based; conditions: mouse, BV2 cells
MNV^CW3 [7] = assay: MNV viral genome copies quantification; type: cell-based, murine norovirus; conditions: BV2 cells, 40 μg/mL (97 μM), 24 h treatment
Cytotoxicity [8] = type: cell-based; conditions: mouse, RAW264.7 cells

SMILES | MNV^CW3 genome copy number (MNV^CW3 [1]) | MNV^CW3 viral titers (MNV^CW3 [2]) | IC50 (MNV^CW3 RdRp) [µM] | inhibition of MNV^CW3 RdRp (MNV^CW3 RdRp; 35 μM RdRp in the reaction system, vs vehicle (0.5% DMSO), 4 μL of 100 μM compound (4 μM Co-29 final)) [%] | IC50 (HNV RdRp) [µM] | inhibition of HNV RdRp (HNV RdRp; same assay, normalized to DMSO vehicle control) | cell viability after MNV^CR6 infection (MNV^CR6) | MNV^CR6 plaque numbers (MNV^CR6; 97 μM) | MNV^CR6 viral genome copies (MNV^CR6; 97 μM (40 μg/mL)) | main SEC peak formed by the protein when compound added (aggregation check) (MNV RdRp) | concentration of maximum effectiveness (cell viability) (MNV^CW3 [3]) [µg/mL] | formation of MNV^CW3 plaques (viral titer) (MNV^CW3 [4]) | cell viability (ratio of live cells) (MNV^CW3 [5]) [%] | CC50 (Cytotoxicity [6]) | decrease of MNV^CW3 RNA level vs DMSO vehicle control (MNV^CW3 [7]) | CC50 (Cytotoxicity [8]) [µM]
N#Cc1c(-c2ccccc2O)nc(SCC(=O)Nc2cc(F)cc(F)c2)[nH]c1=O [Co-29, 2-((5-cyano-4-(2-hydroxyphenyl)-6-oxo-1,6-dihydropyrimidin-2-yl)thio)-N-(3,5-difluorophenyl)acetamide] | decreased | decreased | 32 | > 75 | 36.6 | more than 70% | increased cell viability | decreased plaque numbers | low levels of viral genome copies | did not change | 40 | dramatically inhibited | 36.9 | ~52.2 µg/mL and ~126 µM | more than 2 Log10-fold | 105
C[C@@]1(O)[C@H](O)[C@@H](CO)O[C@H]1n1ccc(N)nc1=O [Compound 2CMC, 2′-C-methyl-cytidine, reference compound] | decreased | decreased |  |  |  |  |  |  |  |  |  |  |  |  |  | 

Reference: PMC11969896 (Virology Journal, 2025)
